Reference: ChEMBL document CHEMBL4680257, “Discovery of novel NF-кB inhibitor based on scaffold hopping: 1,4,5,6,7,8-hexahydropyrido[4,3-d]pyrimidine” (Eur J Med Chem, 2020)

Tests used:
HepG2 = assay: Cytotoxicity against human HepG2 cells assessed as reduction in cell viability incubated for 24 hrs by MTT assay; format: functional, cell-based; details: HepG2, 24 h
Outline: (§1)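 Cells kept at 37 °C in 5% CO₂. HepG2 grown in DMEM with 10% serum; HHL-5, LO2 and SMMC-7721 in 1640 medium with 10% serum. Seeded, grown 24 h, then exposed 24 h to 10, 5, 2.5, 1.25, 0.625 and 0.3125 µg/mL. MTT (5 mg/mL) added for 4 h at 37 °C; formazan dissolved in DMSO, OD read at 570 nm. IC50 averaged from three replicates.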

SMMC-7721 = assay: Cytotoxicity against human SMMC-7721 cells assessed as reduction in cell viability incubated for 24 hrs by MTT assay; format: functional, cell-based; details: SMMC-7721, 24 h; outline: as §1
[1] = Cytotoxicity against human HHL-5 cells assessed as reduction in cell viability incubated for 24 hrs by MTT assay; format: cell-based; details: HHL-5, 24 h; outline: as §1
L02 = assay: Cytotoxicity against human L02 cells assessed as reduction in cell viability incubated for 24 hrs by MTT assay; format: cell-based; details: L02, 24 h; outline: as §1
RAW264.7 [2] = assay: Cytotoxicity against mouse RAW264.7 cells assessed as reduction in cell viability at 5 uM incubated for 24 hrs by MTT assay; format: cell-based; details: raw264.7, 24 h
RAW264.7 [3] = assay: Antiinflammatory activity against mouse RAW264.7 cells assessed as LPS-induced TNF-alpha at 5 uM pretreated for 2 hrs followed by LPS stimulation and measured after 22 hrs by ELISA (reference value: 0 %); format: functional; details: time 24 hrs
RAW264.7 [4] = assay: Antiinflammatory activity against mouse RAW264.7 cells assessed as LPS-induced IL-6 at 5 uM pretreated for 2 hrs followed by LPS stimulation and measured after 22 hrs by ELISA relative to control (reference value: 0 %); format: functional; details: time 24 hrs

Row | SMILES | IC50 (HepG2) | IC50 (SMMC-7721) | IC50 [1] | IC50 (L02) | Activity (RAW264.7 [2]) | inhibition at 5 µM (RAW264.7 [3]) | inhibition at 5 µM (RAW264.7 [4])
1 | Cc1ccc(S(=O)(=O)N2CC3=C(NC(N)=NC3c3cccc(F)c3)/C(=C/c3cccc(F)c3)C2)cc1.Cl (centres undefined) | 11.7 µM | 11.7 µM | 23.2 µM | 11.2 µM | Non-Toxic | 40.5% | 46.7%
2 | O=C1/C(=C/c2ccccc2F)CN(S(=O)(=O)c2ccc(C(F)(F)F)cc2)C/C1=C\c1ccccc1F | 4.9 µM | 5.2 µM | 15.3 µM | 16.2 µM | Non-Toxic | – | –
3 | N#Cc1ccc(S(=O)(=O)N2C/C(=C\c3ccccc3F)C(=O)/C(=C/c3ccccc3F)C2)cc1 | 16.5 µM | 14.6 µM | 13.6 µM | 11 µM | Non-Toxic | – | –
4 | Cc1ccc(S(=O)(=O)N2CC3=C(NC(N)=NC3c3ccc(F)cc3)/C(=C/c3ccc(F)cc3)C2)cc1.Cl (centres undefined) | 4.5 µM | 4.3 µM | 32.7 µM | 17.7 µM | Non-Toxic | 61.8% | 60.1%
5 | CC(=O)Nc1ccc(S(=O)(=O)N2C/C(=C\c3cccc(F)c3)C(=O)/C(=C/c3cccc(F)c3)C2)cc1 | 11.1 µM | 10.3 µM | 17 µM | 17.5 µM | Non-Toxic | – | –
6 | Cl.N#Cc1ccc(S(=O)(=O)N2CC3=C(NC(N)=NC3c3ccccc3F)/C(=C/c3ccccc3F)C2)cc1 (centres undefined) | 11.7 µM | 19 µM | 29 µM | 12 µM | Non-Toxic | 62.9% | 71.2%
7 | O=C1/C(=C/c2ccc(F)cc2)CN(S(=O)(=O)c2ccc(F)cc2)C/C1=C\c1ccc(F)cc1 | 8.1 µM | 14.7 µM | 11.7 µM | 14.8 µM | Non-Toxic | – | –
8 | Cl.NC1=NC(c2ccccc2F)C2=C(N1)/C(=C/c1ccccc1F)CN(S(=O)(=O)c1ccc([N+](=O)[O-])cc1)C2 (centres undefined) | 11.9 µM | 5.7 µM | 10.7 µM | 12.4 µM | Non-Toxic | 72.7% | 79.6%
9 | O=C1/C(=C/c2ccccc2F)CN(S(=O)(=O)c2ccc(F)cc2)C/C1=C\c1ccccc1F | 8 µM | 7.7 µM | 14.5 µM | 17.5 µM | Non-Toxic | – | –
10 | O=C1/C(=C/c2ccc(F)cc2)CN(S(=O)(=O)c2ccc(Cl)cc2)C/C1=C\c1ccc(F)cc1 | 4.5 µM | 7 µM | 17.7 µM | 15.5 µM | Non-Toxic | – | –
11 | O=C1/C(=C/c2ccccc2F)CN(S(=O)(=O)c2ccccc2)C/C1=C\c1ccccc1F | 15.9 µM | 5.7 µM | 27.2 µM | 17.6 µM | Non-Toxic | – | –
12 | Cc1ccc(S(=O)(=O)N2CC3=C(NC(N)=NC3c3ccccc3F)/C(=C/c3ccccc3F)C2)cc1.Cl (centres undefined) | 13.1 µM | 7.3 µM | 9.6 µM | 11.5 µM | Non-Toxic | 44% | 56.8%
13 | Cl.NC1=NC(c2cccc(F)c2)C2=C(N1)/C(=C/c1cccc(F)c1)CN(S(=O)(=O)c1ccc(F)cc1)C2 (centres undefined) | 12.4 µM | 4.8 µM | 12.9 µM | 18.8 µM | Non-Toxic | 71.6% | 74.9%
14 | Cl.NC1=NC(c2ccccc2F)C2=C(N1)/C(=C/c1ccccc1F)CN(S(=O)(=O)c1ccc(F)cc1)C2 (centres undefined) | 12.1 µM | 10 µM | 12 µM | 16.5 µM | Non-Toxic | 78.6% | 79.5%
15 | Cc1ccc(S(=O)(=O)N2C/C(=C\c3cccc(F)c3)C(=O)/C(=C/c3cccc(F)c3)C2)cc1 | 3.5 µM | 18.1 µM | 11.2 µM | 15.7 µM | Non-Toxic | – | –
16 | O=C1/C(=C/c2cccc(F)c2)CN(S(=O)(=O)c2ccc(Br)cc2)C/C1=C\c1cccc(F)c1 | 7.7 µM | 11.7 µM | 16.5 µM | 15.8 µM | Non-Toxic | – | –
17 | Cl.NC1=NC(c2ccccc2F)C2=C(N1)/C(=C/c1ccccc1F)CN(S(=O)(=O)c1ccc(Br)cc1)C2 (centres undefined) | 10.4 µM | 9.7 µM | 12.5 µM | 19.5 µM | Non-Toxic | 74.4% | 79.6%
18 | O=C1/C(=C/c2ccccc2F)CN(S(=O)(=O)c2ccc(Cl)cc2)C/C1=C\c1ccccc1F | 10.9 µM | 4.5 µM | 9.6 µM | 14.1 µM | Non-Toxic | – | –
19 | Cc1ccc(S(=O)(=O)N2C/C(=C\c3ccc(F)cc3)C(=O)/C(=C/c3ccc(F)cc3)C2)cc1 | 4.5 µM | 5 µM | 6 µM | 14 µM | Non-Toxic | – | –

Row | SMILES | IC50 (HepG2) | IC50 (SMMC-7721) | IC50 [1] | IC50 (L02) | Activity (RAW264.7 [2]) | inhibition at 5 µM (RAW264.7 [3]) | inhibition at 5 µM (RAW264.7 [4])
20 | Cl.NC1=NC(c2cccc(F)c2)C2=C(N1)/C(=C/c1cccc(F)c1)CN(S(=O)(=O)c1ccc(Br)cc1)C2 (centres undefined) | 10.6 µM | 6.3 µM | 13 µM | 10.1 µM | Non-Toxic | 69.3% | 71%
21 | CC(=O)Nc1ccc(S(=O)(=O)N2C/C(=C\c3ccccc3F)C(=O)/C(=C/c3ccccc3F)C2)cc1 | 5.2 µM | – | 13.6 µM | – | Non-Toxic | – | –
22 | CC(=O)Nc1ccc(S(=O)(=O)N2C/C(=C\c3ccc(F)cc3)C(=O)/C(=C/c3ccc(F)cc3)C2)cc1 | 7.4 µM | 9.8 µM | 15 µM | 19.4 µM | Non-Toxic | – | –
23 | O=C1/C(=C/c2cccc(F)c2)CN(S(=O)(=O)c2ccc(C(F)(F)F)cc2)C/C1=C\c1cccc(F)c1 | 2.4 µM | 4.2 µM | 13.4 µM | 18 µM | Non-Toxic | – | –
24 | O=C1/C(=C/c2ccc(F)cc2)CN(S(=O)(=O)c2ccc(Br)cc2)C/C1=C\c1ccc(F)cc1 | 8 µM | 11.5 µM | 17.1 µM | 16.4 µM | Non-Toxic | – | –
25 | O=C1/C(=C/c2cccc(F)c2)CN(S(=O)(=O)c2ccc(Cl)cc2)C/C1=C\c1cccc(F)c1 | 13.1 µM | 7.8 µM | 10.8 µM | 15.7 µM | Non-Toxic | – | –
26 | O=C1/C(=C/c2ccccc2F)CN(S(=O)(=O)c2ccc(Br)cc2)C/C1=C\c1ccccc1F | 13.7 µM | 5.2 µM | 14 µM | 16.2 µM | Non-Toxic | – | –
27 | O=C1/C(=C/c2cccc(F)c2)CN(S(=O)(=O)c2ccc([N+](=O)[O-])cc2)C/C1=C\c1cccc(F)c1 | 8.1 µM | 15.3 µM | 14.5 µM | 10.7 µM | Non-Toxic | – | –
28 | COc1cccc2c1C(=O)c1c(O)c3c(c(O)c1C2=O)C[C@@](O)(C(=O)CO)C[C@@H]3O[C@H]1C[C@H](N)[C@H](O)[C@H](C)O1 [DOXORUBICIN] | 1 µM | – | 12.2 µM | 13.8 µM | – | – | –
29 | O=C1/C(=C/c2cccc(F)c2)CN(S(=O)(=O)c2ccccc2)C/C1=C\c1cccc(F)c1 | 3.4 µM | 12.9 µM | 17.1 µM | 16.2 µM | Non-Toxic | – | –
30 | O=C1/C(=C/c2ccc(F)cc2)CN(S(=O)(=O)c2ccc([N+](=O)[O-])cc2)C/C1=C\c1ccc(F)cc1 | 5.4 µM | 5 µM | 7.8 µM | 16.2 µM | Non-Toxic | – | –
31 | O=C1/C(=C/c2ccccc2F)CN(S(=O)(=O)c2ccc([N+](=O)[O-])cc2)C/C1=C\c1ccccc1F | 16.5 µM | 6.2 µM | 6.6 µM | 15.5 µM | Non-Toxic | – | –
32 | O=C1/C(=C/c2ccc(F)cc2)CN(S(=O)(=O)c2ccccc2)C/C1=C\c1ccc(F)cc1 | 18.8 µM | 9.1 µM | 7.7 µM | 18.8 µM | Non-Toxic | – | –
33 | N#Cc1ccc(S(=O)(=O)N2C/C(=C\c3cccc(F)c3)C(=O)/C(=C/c3cccc(F)c3)C2)cc1 | 2.6 µM | 4.5 µM | 7.5 µM | 15.5 µM | Non-Toxic | – | –
34 | O=C1/C(=C/c2ccc(F)cc2)CN(S(=O)(=O)c2ccc(C(F)(F)F)cc2)C/C1=C\c1ccc(F)cc1 | 3.2 µM | 4.4 µM | 16.1 µM | 13.5 µM | Non-Toxic | – | –
35 | N#Cc1ccc(S(=O)(=O)N2C/C(=C\c3ccc(F)cc3)C(=O)/C(=C/c3ccc(F)cc3)C2)cc1 | 9.8 µM | 15 µM | 14.6 µM | 14.7 µM | Non-Toxic | – | –
36 | O=C1/C(=C/c2cccc(F)c2)CN(S(=O)(=O)c2ccc(F)cc2)C/C1=C\c1cccc(F)c1 | 5 µM | 13.5 µM | 15.4 µM | 21.9 µM | Non-Toxic | – | –
37 | Cc1ccc(S(=O)(=O)N2C/C(=C\c3ccccc3F)C(=O)/C(=C/c3ccccc3F)C2)cc1 | 14.2 µM | 4.1 µM | 7.9 µM | 16.7 µM | Non-Toxic | – | –
